# Source: BindingDB's records for doi:10.1021/np2003066 (The University of Montana, 2011)
# Biological target: Interleukin-1 beta (Homo sapiens, UniProt P01584)
# Assay: Induction of IL-1 beta production in LPS-induced human THP-1 cells by ELISA
# Method in brief: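 THP-1 cells were differentiated with PMA (1 μg/mL) for 24 h, scraped, pelleted and resuspended at 1.0 × 10^6 cells/mL. They were exposed together to test inhibitor, LPS [20 ng/mL] and TiO2 nanowires (100 μg/ml) for 24 h at 37 °C in a CO2 incubator. IL-1β released was measured by DuoSet ELISA, and IC50 was derived from the post-exposure IL-1β levels.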
# Interleukin-1 beta, sequence (P01584 117-269 limits assumed): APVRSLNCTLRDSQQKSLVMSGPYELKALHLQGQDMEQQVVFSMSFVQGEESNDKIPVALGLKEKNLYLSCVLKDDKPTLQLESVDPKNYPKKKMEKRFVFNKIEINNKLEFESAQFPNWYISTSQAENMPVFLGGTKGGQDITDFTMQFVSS
row,IC50,SMILES
1,2 µM,CC(=O)N[C@@H](Cc1ccc(O)cc1)C(=O)N[C@H](C(=O)N[C@@H](C)C(=O)N[C@H](C=O)CC(=O)O)C(C)C
2,15.5 µM,C=C1[C@@]2(C)C[C@H]3[C@]4(C)CCC(=O)C(C)(C)[C@H]4CC[C@]3(C)[C@]1(C(=O)OC)C(=O)[C@@](C)(O)C2=O
3,2.7 µM,C=C1[C@@]2(C)C[C@H]3[C@]4(C)CC[C@@H](O)C(C)(C)[C@H]4CC[C@]3(C)[C@]1(C(=O)OC)C(=O)[C@@](C)(O)C2=O
4,3.7 µM,C=C1[C@@]2(C)C[C@@H]3[C@](C)(CC=C4C(C)(C)OC(=O)CC[C@]43C)[C@]1(C(=O)OC)C(=O)[C@@](C)(O)C2=O
5,37.8 µM,C=C(C)C1=CC[C@@]2(C)[C@@H](C[C@]3(C)C(=C)[C@@]2(C(=O)OC)C(=O)[C@@](C)(O)C3=O)[C@]1(C)CCC(=O)O
6,4.4 µM,C=C1[C@@]2(C)C[C@H]3C(C)=C4CC(=O)OC(C)(C)C4=CC[C@]3(C)[C@]1(C(=O)OC)C(=O)[C@@](C)(O)C2=O [BERKELEYDIONE]

row,SMILES,IC50
1,C=C1[C@@]2(C)C[C@H]3[C@]4(C)CCC(=O)OC(C)(C)[C@@H]4CC[C@]3(C)[C@]1(C(=O)OC)C(=O)[C@@](C)(O)C2=O,34.3 µM
